Source: ChEMBL document CHEMBL1155278, “3,4-Diaryl-isoxazoles and -imidazoles as potent dual inhibitors of p38alpha mitogen activated protein kinase and casein kinase 1delta” (J Med Chem, 2009)

How the values were obtained:
[1] = molecular target: Insulin-like growth factor 1 receptor (Homo sapiens) (UniProt P08069); test: Inhibition of IGF1R assessed as residual activity at 0.1 uM by Cherenkov counting relative to control in presence of 5 uM ATP
How it was run: (§1)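 Single-concentration screen at 0.1 µM across a panel of 76 protein kinases. Each kinase was run at an ATP concentration approximating its ATP Km. Results are % mean residual activity versus control assays without compound (n = 3 ± SD).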

[2] = molecular target: Mitogen-activated protein kinase 14 (Homo sapiens, UniProt Q16539); test: Inhibition of p38alpha assessed as residual activity at 0.1 uM by Cherenkov counting relative to control
How it was run: (§2)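 Single-concentration screen at 0.1 μM in a 76-kinase panel. ATP for each kinase was set near its Km for ATP. Residual activity is given as a percentage of control assays without compound, mean of n = 3 ± SD.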

[3] = molecular target: Rho-associated protein kinase 2 (Homo sapiens) (UniProt O75116); test: Inhibition of ROCK2 assessed as residual activity at 0.1 uM by Cherenkov counting relative to control in presence of 20 uM ATP; how it was run: as §2
[4] = molecular target: T1, Serine/threonine-protein kinase D1 (Homo sapiens) (UniProt Q15139); test: Inhibition of PKD1 assessed as residual activity at 0.1 uM by Cherenkov counting relative to control in presence of 50 uM ATP; how it was run: as §2
T1 sequence (whole entry): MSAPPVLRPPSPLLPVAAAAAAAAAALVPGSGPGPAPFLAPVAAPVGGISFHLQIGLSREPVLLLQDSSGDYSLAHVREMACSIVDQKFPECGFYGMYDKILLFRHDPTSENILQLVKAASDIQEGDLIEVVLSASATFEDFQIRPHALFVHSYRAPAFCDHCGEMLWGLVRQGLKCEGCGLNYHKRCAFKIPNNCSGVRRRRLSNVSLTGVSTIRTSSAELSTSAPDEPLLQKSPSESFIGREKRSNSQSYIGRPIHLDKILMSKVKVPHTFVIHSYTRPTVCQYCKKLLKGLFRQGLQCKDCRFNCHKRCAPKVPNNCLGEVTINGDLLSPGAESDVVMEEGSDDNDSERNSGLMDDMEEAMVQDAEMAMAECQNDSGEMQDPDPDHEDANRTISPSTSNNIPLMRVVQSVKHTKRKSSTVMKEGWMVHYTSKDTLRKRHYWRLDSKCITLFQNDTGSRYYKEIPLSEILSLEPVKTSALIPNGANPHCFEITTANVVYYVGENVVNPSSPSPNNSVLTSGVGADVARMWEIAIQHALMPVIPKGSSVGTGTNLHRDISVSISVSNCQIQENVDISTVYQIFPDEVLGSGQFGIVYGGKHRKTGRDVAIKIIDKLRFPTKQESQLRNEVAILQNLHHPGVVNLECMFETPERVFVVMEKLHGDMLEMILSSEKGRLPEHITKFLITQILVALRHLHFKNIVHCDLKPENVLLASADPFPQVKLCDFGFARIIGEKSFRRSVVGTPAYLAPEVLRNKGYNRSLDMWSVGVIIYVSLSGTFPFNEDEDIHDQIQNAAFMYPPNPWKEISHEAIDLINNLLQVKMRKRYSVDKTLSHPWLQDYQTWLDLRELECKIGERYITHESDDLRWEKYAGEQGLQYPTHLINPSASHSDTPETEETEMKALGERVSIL

[5] = molecular target: MAP kinase-activated protein kinase 2 (Homo sapiens) (UniProt P49137); test: Inhibition of MAPKAPK2 assessed as residual activity at 0.1 uM by Cherenkov counting relative to control in presence of 20 uM ATP
How it was run: (§3)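 Single-concentration selectivity screen at 0.1 μM against a panel of 76 protein kinases. Each kinase was run at an ATP level approximating its Km for ATP. Output is mean residual activity as % of the control assay without compound, n = 3 ± SD.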

[6] = Inhibition of PHK assessed as residual activity at 0.1 uM by Cherenkov counting relative to control; how it was run: as §3
[7] = molecular target: MAP/microtubule affinity-regulating kinase 3 (Homo sapiens) (UniProt P27448); test: Inhibition of MARK3 assessed as residual activity at 0.1 uM by Cherenkov counting relative to control in presence of 5 uM ATP; how it was run: as §3
[8] = molecular target: Dual specificity tyrosine-phosphorylation-regulated kinase 1A (Homo sapiens) (UniProt Q13627); test: Inhibition of DYRK1A assessed as residual activity at 0.1 uM by Cherenkov counting relative to control in presence of 50 uM ATP; how it was run: as §1
[9] = molecular target: 3-phosphoinositide-dependent protein kinase 1 (Homo sapiens) (UniProt O15530); test: Inhibition of PDK1 assessed as residual activity at 0.1 uM by Cherenkov counting relative to control in presence of 20 uM ATP
[10] = molecular target: Ribosomal protein S6 kinase alpha-3 (Homo sapiens) (UniProt P51812); test: Inhibition of RSK2 assessed as residual activity at 10 uM by Cherenkov counting relative to control in presence of 50 uM ATP
How it was run: (§4)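 Single-concentration profiling at 10 μM in a 78-kinase panel. Kinase activity is expressed as a percentage of control assays run without compound.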

[11] = molecular target: Protein kinase C alpha type (Homo sapiens) (UniProt P17252); test: Inhibition of PKCalpha assessed as residual activity at 10 uM by Cherenkov counting relative to control in presence of 20 uM ATP; how it was run: as §4
[12] = molecular target: Myosin light chain kinase, smooth muscle (Homo sapiens) (UniProt Q15746); test: Inhibition of smooth muscle MLCK assessed as residual activity at 10 uM by Cherenkov counting relative to control in presence of 50 uM ATP; how it was run: as §4
[13] = molecular target: T2, Dual specificity tyrosine-phosphorylation-regulated kinase 3 (Homo sapiens) (UniProt O43781); test: Inhibition of DYRK3 assessed as residual activity at 10 uM by Cherenkov counting relative to control in presence of 5 uM ATP
T2 sequence (whole entry): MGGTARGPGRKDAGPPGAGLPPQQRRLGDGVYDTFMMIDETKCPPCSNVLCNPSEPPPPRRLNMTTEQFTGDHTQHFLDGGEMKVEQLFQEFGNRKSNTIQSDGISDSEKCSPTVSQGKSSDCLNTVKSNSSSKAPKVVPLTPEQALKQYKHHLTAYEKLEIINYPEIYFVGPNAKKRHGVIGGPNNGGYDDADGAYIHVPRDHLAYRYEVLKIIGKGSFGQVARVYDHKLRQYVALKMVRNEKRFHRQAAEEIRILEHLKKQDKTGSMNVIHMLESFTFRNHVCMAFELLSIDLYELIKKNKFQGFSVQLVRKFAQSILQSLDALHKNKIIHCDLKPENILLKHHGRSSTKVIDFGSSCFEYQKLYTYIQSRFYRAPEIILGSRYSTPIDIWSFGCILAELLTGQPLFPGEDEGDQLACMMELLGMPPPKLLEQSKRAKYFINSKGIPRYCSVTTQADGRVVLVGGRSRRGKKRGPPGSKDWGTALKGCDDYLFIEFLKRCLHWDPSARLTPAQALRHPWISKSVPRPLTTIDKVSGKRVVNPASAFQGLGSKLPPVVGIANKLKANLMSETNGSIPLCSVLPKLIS
How it was run: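 Single-point profiling at 10 µM in a panel of 78 protein kinases. Kinase activity is expressed as a percentage relative to control assays without compound.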

Chain of MAP kinase-activated protein kinase 2 (Homo sapiens) (P49137 whole entry, looked up): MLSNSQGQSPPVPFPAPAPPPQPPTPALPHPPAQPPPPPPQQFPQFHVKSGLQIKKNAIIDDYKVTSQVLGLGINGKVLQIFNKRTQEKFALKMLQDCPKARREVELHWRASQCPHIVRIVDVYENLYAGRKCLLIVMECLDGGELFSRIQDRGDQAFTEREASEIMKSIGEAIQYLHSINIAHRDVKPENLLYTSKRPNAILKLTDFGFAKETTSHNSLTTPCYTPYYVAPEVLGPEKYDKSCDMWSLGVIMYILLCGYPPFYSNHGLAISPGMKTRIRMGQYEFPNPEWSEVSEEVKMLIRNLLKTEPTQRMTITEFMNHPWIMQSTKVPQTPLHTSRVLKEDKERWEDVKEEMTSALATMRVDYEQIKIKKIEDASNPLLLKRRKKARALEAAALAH
Chain of MAP/microtubule affinity-regulating kinase 3 (Homo sapiens) (P27448 whole entry, looked up): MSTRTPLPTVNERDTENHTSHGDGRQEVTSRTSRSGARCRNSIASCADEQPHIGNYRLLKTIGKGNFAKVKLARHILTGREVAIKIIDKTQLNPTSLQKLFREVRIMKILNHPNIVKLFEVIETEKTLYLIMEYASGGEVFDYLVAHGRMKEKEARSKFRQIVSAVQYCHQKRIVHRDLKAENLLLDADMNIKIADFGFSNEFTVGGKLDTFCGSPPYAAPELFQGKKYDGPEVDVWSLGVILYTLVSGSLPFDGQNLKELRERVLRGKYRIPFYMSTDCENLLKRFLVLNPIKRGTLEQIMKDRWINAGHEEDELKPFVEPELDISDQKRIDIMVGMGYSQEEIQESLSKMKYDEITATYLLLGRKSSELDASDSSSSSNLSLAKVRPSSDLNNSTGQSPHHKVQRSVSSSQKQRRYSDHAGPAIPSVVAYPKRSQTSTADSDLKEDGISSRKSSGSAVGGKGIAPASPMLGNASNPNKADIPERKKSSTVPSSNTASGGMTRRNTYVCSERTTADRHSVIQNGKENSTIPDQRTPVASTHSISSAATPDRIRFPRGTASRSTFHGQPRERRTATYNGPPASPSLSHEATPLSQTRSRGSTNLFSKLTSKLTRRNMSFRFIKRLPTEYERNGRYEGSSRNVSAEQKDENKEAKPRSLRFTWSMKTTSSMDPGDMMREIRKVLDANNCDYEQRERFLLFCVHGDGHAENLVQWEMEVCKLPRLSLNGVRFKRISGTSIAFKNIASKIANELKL
Chain of Rho-associated protein kinase 2 (Homo sapiens) (O75116 whole entry, looked up): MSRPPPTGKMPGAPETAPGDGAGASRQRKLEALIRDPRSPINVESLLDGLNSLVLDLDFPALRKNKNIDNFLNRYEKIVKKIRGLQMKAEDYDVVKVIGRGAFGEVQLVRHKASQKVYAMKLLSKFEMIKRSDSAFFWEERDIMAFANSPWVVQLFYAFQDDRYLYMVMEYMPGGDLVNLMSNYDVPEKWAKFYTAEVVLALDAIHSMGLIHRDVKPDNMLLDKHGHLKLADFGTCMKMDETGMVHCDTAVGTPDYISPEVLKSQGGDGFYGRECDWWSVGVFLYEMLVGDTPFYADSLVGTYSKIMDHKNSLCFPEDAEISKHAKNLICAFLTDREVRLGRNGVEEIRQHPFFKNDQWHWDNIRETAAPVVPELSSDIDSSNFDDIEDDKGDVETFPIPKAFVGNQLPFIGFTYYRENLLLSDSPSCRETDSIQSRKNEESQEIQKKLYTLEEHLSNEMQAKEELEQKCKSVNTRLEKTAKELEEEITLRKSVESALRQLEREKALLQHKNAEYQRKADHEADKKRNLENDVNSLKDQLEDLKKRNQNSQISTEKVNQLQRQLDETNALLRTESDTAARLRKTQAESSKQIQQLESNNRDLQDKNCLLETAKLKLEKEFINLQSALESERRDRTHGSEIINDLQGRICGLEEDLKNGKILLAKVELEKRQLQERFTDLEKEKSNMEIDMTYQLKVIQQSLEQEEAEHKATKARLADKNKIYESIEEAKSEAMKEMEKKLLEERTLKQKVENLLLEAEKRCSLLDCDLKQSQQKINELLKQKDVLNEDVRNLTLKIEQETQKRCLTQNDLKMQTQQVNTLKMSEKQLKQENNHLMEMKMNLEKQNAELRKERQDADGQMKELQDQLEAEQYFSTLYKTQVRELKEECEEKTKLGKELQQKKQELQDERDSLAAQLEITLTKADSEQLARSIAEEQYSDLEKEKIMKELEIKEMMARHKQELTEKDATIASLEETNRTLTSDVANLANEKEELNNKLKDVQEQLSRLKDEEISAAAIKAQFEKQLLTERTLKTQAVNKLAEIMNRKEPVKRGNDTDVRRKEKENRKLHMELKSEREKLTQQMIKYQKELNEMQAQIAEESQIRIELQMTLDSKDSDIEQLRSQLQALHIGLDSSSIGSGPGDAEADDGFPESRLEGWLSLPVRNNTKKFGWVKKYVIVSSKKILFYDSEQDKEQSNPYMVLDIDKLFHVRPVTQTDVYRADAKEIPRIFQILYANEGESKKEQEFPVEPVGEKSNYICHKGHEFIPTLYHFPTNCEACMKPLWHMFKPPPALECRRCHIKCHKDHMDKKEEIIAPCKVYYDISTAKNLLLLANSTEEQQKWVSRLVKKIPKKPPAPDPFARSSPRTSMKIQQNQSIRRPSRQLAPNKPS
Chain of 3-phosphoinositide-dependent protein kinase 1 (Homo sapiens) (O15530 whole entry, looked up): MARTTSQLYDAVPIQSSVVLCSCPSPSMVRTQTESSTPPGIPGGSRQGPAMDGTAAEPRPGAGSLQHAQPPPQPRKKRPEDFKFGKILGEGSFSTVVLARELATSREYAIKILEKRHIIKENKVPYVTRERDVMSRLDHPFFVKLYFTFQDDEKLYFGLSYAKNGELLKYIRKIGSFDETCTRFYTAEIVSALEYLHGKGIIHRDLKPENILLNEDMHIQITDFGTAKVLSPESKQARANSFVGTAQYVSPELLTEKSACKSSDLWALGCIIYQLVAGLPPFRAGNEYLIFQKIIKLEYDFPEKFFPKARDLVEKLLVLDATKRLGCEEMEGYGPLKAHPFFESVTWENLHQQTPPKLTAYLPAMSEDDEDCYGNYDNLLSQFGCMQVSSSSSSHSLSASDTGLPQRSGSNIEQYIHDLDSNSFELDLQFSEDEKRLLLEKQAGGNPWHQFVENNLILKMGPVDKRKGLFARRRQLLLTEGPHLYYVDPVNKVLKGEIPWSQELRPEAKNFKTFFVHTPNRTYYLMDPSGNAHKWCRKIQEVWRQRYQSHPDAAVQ
Chain of Mitogen-activated protein kinase 14 (Q16539 whole entry): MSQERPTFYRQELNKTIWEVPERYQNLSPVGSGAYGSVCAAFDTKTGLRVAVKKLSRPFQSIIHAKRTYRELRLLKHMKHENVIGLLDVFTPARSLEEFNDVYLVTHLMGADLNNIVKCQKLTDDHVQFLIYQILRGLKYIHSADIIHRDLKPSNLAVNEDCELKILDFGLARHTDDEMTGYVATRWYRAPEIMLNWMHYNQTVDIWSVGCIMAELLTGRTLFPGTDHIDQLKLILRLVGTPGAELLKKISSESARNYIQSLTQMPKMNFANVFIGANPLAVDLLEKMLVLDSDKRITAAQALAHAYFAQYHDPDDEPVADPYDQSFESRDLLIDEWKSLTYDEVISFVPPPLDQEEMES
Chain of Ribosomal protein S6 kinase alpha-3 (Homo sapiens) (P51812 whole entry): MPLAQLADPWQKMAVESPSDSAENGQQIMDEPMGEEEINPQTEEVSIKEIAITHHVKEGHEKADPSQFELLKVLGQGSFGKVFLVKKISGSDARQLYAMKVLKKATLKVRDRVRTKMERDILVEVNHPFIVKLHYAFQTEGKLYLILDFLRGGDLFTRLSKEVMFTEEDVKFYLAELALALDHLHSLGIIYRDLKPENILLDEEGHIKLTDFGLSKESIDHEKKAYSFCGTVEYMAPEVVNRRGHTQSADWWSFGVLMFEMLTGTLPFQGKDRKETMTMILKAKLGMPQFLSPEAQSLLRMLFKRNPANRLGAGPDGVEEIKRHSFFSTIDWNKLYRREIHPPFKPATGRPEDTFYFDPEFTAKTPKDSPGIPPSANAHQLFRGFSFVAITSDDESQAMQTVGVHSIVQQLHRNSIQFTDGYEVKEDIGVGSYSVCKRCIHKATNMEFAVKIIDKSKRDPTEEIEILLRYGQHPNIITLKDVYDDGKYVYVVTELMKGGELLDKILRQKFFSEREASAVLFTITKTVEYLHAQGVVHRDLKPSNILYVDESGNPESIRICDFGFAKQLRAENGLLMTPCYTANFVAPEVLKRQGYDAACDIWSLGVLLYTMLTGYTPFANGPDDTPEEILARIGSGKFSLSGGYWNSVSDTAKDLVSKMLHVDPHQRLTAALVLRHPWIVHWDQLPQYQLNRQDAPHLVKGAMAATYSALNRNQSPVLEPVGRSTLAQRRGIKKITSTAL

Activity [1] | Activity [2] | Activity [3] | Activity [4] | Activity [5] | Activity [6] | Activity [7] | Activity [8] | Activity [9] | Activity [10] | Activity [11] | Activity [12] | Activity [13] | SMILES
107% | 5% | 88% | 97% | 78% | 102% | 89% | 86% | 94% | – | – | – | – | COc1ccc(/C=C/C(=O)Nc2cc(-c3[nH]c([S+](C)[O-])nc3-c3ccc(F)cc3)ccn2)c(OC)c1 (stereo unspecified)
– | – | – | – | – | – | – | – | – | 120% | 104% | 110% | 101% | CC(C)c1noc(-c2ccc(F)cc2)c1-c1ccncc1
– | – | – | – | – | – | – | – | – | 113% | 95% | 99% | 97% | CC(C)c1onc(-c2ccc(F)cc2)c1-c1ccncc1
87% | 3% | 81% | 88% | 82% | 99% | 87% | 78% | 74% | – | – | – | – | COc1ccc(/C=C/C(=O)Nc2cc(-c3[nH]c(SC)nc3-c3ccc(F)cc3)ccn2)c(OC)c1
